Assay results published in paper PMC7647958 (Molecular imaging and biology, 2020).

How the values were obtained:
[1] = tested on: DX3puro [αvβ6(−)] cells; experiment: Cell binding and internalization, DX3puro cells; assay type: cell-based; details: 60 min; n = 4
Procedure, shortened: (§1)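 Tubes were pretreated with non-fat milk (0.5 % w/v in PBS). DX3puro cells were kept in DMEM with puromycin (2 μg/ml); BxPC-3 cells were kept in RPMI. Both media had 10 % heat-inactivated FBS and 1 % PSG, at 37 °C and 5 % CO2. Integrin expression was checked by flow cytometry beforehand. Radiotracer binding and internalization ran 60 min (n = 4) and are reported as fraction of total radioactivity.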

[2] = tested on: BxPC-3 [αvβ6(+)] cells; experiment: Cell binding and internalization, BxPC-3 cells; assay type: cell-based; details: 60 min; n = 4; mean ± SD
Procedure, shortened: as §1

[3] = Serum stability, mouse serum; assay type: in vitro ADME
Procedure, shortened: (§2)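 Formulated radiotracer (12.5–25 μl, 2–6 MBq) was added to 0.5 ml of either human or mouse serum and incubated at 37 °C in a sealed tube. At each time point an aliquot was withdrawn and serum proteins were precipitated. The supernatant was analysed by HPLC for intact radiotracer.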

[4] = Serum stability, human serum; assay type: in vitro ADME
Procedure, shortened: as §2

[5] = PET imaging, radioactivity remaining in the body; assay type: in vivo, mouse; details: 4 h p.i., i.v., PET imaging studies, tumor-bearing mice, n = 4; mean ± SD
Procedure, shortened: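 Mice bearing xenografts (paired DX3puroβ6/DX3puro or BxPC-3) received 5–7 MBq radiotracer i.v. via tail vein, with mass held at 0.175 nmol (7 nmol/kg for a 25-g mouse). Two mice per scan lay prone under 1.5–2.0 % isoflurane (n = 4/radiotracer). Static PET scans: 15 min at 1, 2, 4 h and 30 min at 6 h p.i., plus CT. Body-retained radioactivity was decay corrected.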

[6] = Biodistribution in mice bearing paired DX3puroβ6/DX3puro xenograft tumors; assay type: in vivo; details: female, athymic nude, mouse, iv, 0.175 nmol per injection, total radioactivity; for tissue uptake at 1 h: 1 h p.i.
Procedure, shortened: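 Female athymic nude mice carried 3 × 10^6 DX3puro and 3 × 10^6 DX3puroβ6 cells s.c. in DMEM on opposite flanks; studies began at ~0.5 cm tumor diameter. Radiotracer at 1.5–3.3 MBq/animal was given i.v. via tail vein under isoflurane, with mass held at 0.175 nmol by adding nonradioactive peptide. Tissues were taken at 1, 2, 4 or 2, 4, 6 h p.i. (n = 3–4), rinsed and γ-counted; results are decay-corrected % ID/g.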

For CC(C)C[C@H](NC(=O)[C@H](CC(=O)O)NC(=O)CNC(=O)[C@H](CCCNC(=N)N)NC(=O)[C@H](CC(C)C)NC(=O)[C@H](CC(N)=O)NC(=O)[C@@H]1CCCN1C(=O)[C@@H](NC(=O)[C@H](C)NC(=O)[C@H](CC(N)=O)NC(=O)CCOCCOCCOCCOCCOCCOCCOCCOCCOCCOCCOCCOCCOCCOCCOCCOCCOCCOCCOCCOCCOCCOCCOCCOCCOCCOCCOCCOCCNC(=O)CN1CCN(CC(=O)O)CCN(CC(=O)O)CC1)C(C)C)C(=O)N[C@@H](CCC(N)=O)C(=O)N[C@H](C(=O)N[C@@H](CC(C)C)C(=O)N[C@@H](C)C(=O)N[C@@H](CCC(N)=O)C(=O)N[C@@H](CCCNC(=N)N)C(=O)N[C@H](C(=O)N[C@@H](C)C(=O)N[C@@H](CCCNC(=N)N)C(=O)N[C@H](C(=O)NCCOCCOCCOCCOCCOCCOCCOCCOCCOCCOCCOCCOCCOCCOCCOCCOCCOCCOCCOCCOCCOCCOCCOCCOCCOCCOCCOCCOCCC(N)=O)[C@@H](C)O)C(C)C)C(C)C [[^18F]AlF 1, [^18F]AlF NOTA-αvβ6-BP], which “binding to DX3puro cells (of total radioactivity)” value [1] is on record?
The value was no more than 1.2%.

What about the “internalization into DX3puro cells (of total radioactivity)” value [1] of the same compound?
The value was no more than 0.5%.

What about the “binding to BxPC-3 cells (of total radioactivity)” value [2] of the same compound?
The value was 45.1 ± 0.7%.

What about the “internalization into BxPC-3 cells (of total radioactivity)” value [2] of the same compound?
The value was 31.5 ± 1.3%.

What about the remaining at 2 h [3] of the same compound?
The remaining at 2 h was 67%.

And the remaining at 2 h [4]?
The remaining at 2 h was no less than 97%.

And the “injected radioactivity remaining in the body (decay corrected)” value [5]?
The value was 21.7 ± 3.4%.

And the tissue uptake ([6]; DX3puro tumor, uptake in DX3puro tumor, all time points (1, 2, 4 h p.i.))?
Its tissue uptake is no more than 0.3 %ID/g.

What about the tissue uptake at 1 h ([6]; DX3puroβ6 tumor, uptake in DX3puroβ6 tumor, n = 3–4, mean ± SD) of the same compound?
The tissue uptake at 1 h was 2.2 ± 0.5 %ID/g.

What about the tissue uptake at 4 h ([6]; DX3puroβ6 tumor, uptake in DX3puroβ6 tumor, 4 h p.i., n = 3–4, mean ± SD) of the same compound?
The tissue uptake at 4 h was 3 ± 0.7 %ID/g.

What about the tissue uptake at 1 h ([6]; blood, blood radioactivity, DX3puroβ6/DX3puro model) of the same compound?
Its tissue uptake at 1 h is no more than 0.1 %ID/g.
